Measurements published in ChEMBL document CHEMBL1148066, “Binding of quinolizidine alkaloids to nicotinic and muscarinic acetylcholine receptors” (J Nat Prod, 1994).

Tests used:
[1] = Displacement of [3H]nicotin from nicotinic ACh receptor
Summary of the method: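 Porcine brain membranes (sucrose/K+-phosphate pH 7.0/EDTA homogenate, 100,000 g pellet) incubated with 3H-nicotine and alkaloids (0.5 nM–10 mM) for 40 min at 20°; 1 mM nicotine defines nonspecific binding. Rapid filtration on BSA-presoaked glass fiber filters, saline washes, scintillation counting; triplicates. IC50 = concentration displacing 50% of specific binding.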

[2] = Displacement of [3H]quinuclidinyl benzilate from muscarinic ACh receptor
Summary of the method: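 Porcine brain membranes (500 µg protein; 10 mM K+-phosphate pH 7.0, 1 mM EDTA) incubated with 3H-QNB and alkaloids (0.5 nM–10 mM) for 1 h at 20°; atropine blank for nonspecific binding. Stopped with ice-cold 0.9% NaCl, rapid glass-fiber filtration, three washes, scintillation counting; triplicates. IC50 = concentration displacing 50% of specific binding.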

| Structure (SMILES) | IC50 [1] | IC50 [2] |
| --- | --- | --- |
| CN1C[C@@H]2C[C@H](C1)c1cccc(=O)n1C2 | 0.05 µM | 417 µM |
| O=C1[C@H]2C[C@@H](CN3CCCC[C@@H]23)[C@H]2CCCCN12 | 155 µM | 118 µM |
| O=C1[C@H](O)CC[C@@H]2[C@H]3C[C@@H](CN12)[C@@H]1CCCCN1C3 | 190 µM | 74 µM |
| O=C1CCC[C@@H]2[C@H]3C[C@@H](CN12)[C@@H]1C[C@H](O)CCN1C3 | 490 µM | 140 µM |
| C=CC[C@H]1NC[C@H]2C[C@@H]1[C@H]1CC(=O)C=CN1C2 [ALBINE] | 193 µM | 33 µM |
| O=c1cccc2n1C[C@H]1C[C@@H]2CN2CCCC[C@H]12 [ANAGYRINE] | 2100 µM | 132 µM |
| C=CC[C@@H]1NC[C@@H]2C[C@H]1CN1C(=O)CCC[C@H]21 [ANGUSTIFOLINE] | > 500 µM | 25 µM |
| O=c1cccc2n1C[C@@H]1CNC[C@H]2C1 [CYTISINICLINE] | 0.14 µM | 400 µM |
| O=C1CCC[C@@H]2[C@H]3C[C@@H](CN12)[C@@H]1CCCCN1C3 [LUPANINE] | 5 µM | 114 µM |
| OC[C@@H]1CCCN2CCCC[C@H]12 [LUPININE] | > 500 µM | 190 µM |
| O=C1C=CN2C[C@@H]3C[C@@H](CN4CCCC[C@@H]34)[C@H]2C1 [MULTIFLORINE] | > 500 µM | 47 µM |
| C1CCN2C[C@@H]3C[C@@H](CN4CCCC[C@@H]34)[C@H]2C1 [SPARTEINE] | 331 µM | 21 µM |
| C=CCCN1C[C@H]2C[C@@H](C1)[C@H]1CCCC(=O)N1C2 [TETRAHYDRORHOMBIFOLINE] | 310 µM | 129 µM |
